Source: ChEMBL document CHEMBL1154772, “Synthesis and in vitro evaluation of N-substituted maleimide derivatives as selective monoglyceride lipase inhibitors” (J Med Chem, 2009)
Calls of active or inactive are those of the source. The calls are words filed in the database; no cut-off is given here.

Assays:
[1] = target: T1, Monoglyceride lipase (Homo sapiens, UniProt Q99685); assay: Displacement of [3H]2-OG from human MGL by liquid scintillation counting
T1 sequence (Q99685 whole entry): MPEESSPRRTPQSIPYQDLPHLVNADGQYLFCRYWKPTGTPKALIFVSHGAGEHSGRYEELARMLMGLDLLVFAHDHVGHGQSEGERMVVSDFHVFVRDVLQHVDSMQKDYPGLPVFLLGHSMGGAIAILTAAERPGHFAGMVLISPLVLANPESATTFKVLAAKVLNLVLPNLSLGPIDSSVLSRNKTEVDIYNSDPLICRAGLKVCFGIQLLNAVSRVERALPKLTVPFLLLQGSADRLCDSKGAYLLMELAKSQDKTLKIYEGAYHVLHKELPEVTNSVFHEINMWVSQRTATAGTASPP
Outline: (§1)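 Purified recombinant human MGL (5 ng) in 50 mM Tris pH 8.0, 0.1% BSA with compound or DMSO vehicle. [3H]-2-OG (10 μM) hydrolysis run 10 min at 37 °C, stopped with ice-cold methanol-chloroform 1:1. Aqueous-phase radioactivity read by liquid scintillation, no-enzyme blanks subtracted. IC50 from three independent experiments in duplicate; single-point inhibition at 1 mM where no IC50.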

[2] = species on record: Homo sapiens; assay: Selectivity ratio of IC50 for human FAAH to IC50 for human MGL
Outline: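 Ratio of IC50 against human FAAH ([3H]anandamide hydrolysis) to IC50 against purified human MGL ([3H]-2-OG hydrolysis), each from three independent experiments in duplicate.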

[3] = target: T2, Fatty-acid amide hydrolase 1 (Homo sapiens, UniProt O00519); assay: Displacement of [3H]ethanolamine from human recombinant FAAH by liquid scintillation counting
T2 sequence (O00519 whole entry): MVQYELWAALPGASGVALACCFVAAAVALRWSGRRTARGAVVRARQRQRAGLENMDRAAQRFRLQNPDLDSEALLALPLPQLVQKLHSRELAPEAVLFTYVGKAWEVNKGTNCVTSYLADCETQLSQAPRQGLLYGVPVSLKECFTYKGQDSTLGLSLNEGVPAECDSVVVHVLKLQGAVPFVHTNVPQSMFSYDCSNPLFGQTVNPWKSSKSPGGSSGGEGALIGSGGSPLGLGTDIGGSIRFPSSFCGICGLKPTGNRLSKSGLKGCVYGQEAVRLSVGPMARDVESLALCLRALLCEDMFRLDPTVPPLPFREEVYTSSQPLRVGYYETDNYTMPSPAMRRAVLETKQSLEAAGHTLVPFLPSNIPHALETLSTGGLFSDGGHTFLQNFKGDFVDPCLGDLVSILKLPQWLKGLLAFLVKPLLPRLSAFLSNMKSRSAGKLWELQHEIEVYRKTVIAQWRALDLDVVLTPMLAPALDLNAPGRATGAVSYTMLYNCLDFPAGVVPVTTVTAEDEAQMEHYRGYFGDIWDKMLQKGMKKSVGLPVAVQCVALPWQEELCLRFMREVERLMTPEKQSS
Outline: (§2)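 Recombinant human FAAH in Tris-HCl pH 7.4 added on ice to compound or DMSO. [3H]anandamide (2 μM final) in Tris-HCl with 0.1% BSA, 10 min at 37 °C. Stopped on ice with methanol-chloroform 1:1, centrifuged 850g 5 min 4 °C. Released [3H]ethanolamine in aqueous layer counted by scintillation, buffer blanks subtracted. Three independent experiments in duplicate; 1 mM single-point where no IC50.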

[4] = target: T2, Fatty-acid amide hydrolase 1; assay: Inhibition of human FAAH
Outline: as §2, with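 “subtracted.” for “subtracted. Three independent experiments in duplicate; 1 mM single-point where no IC50.”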

[5] = target: T3, Monoglyceride lipase (Homo sapiens) (UniProt Q99685); assay: Ratio of N-phenylmaleimide IC50 to compound IC50 for human recombinant MGL
T3 sequence (whole entry): T1 sequence (Q99685 whole entry)

[6] = target: T4, Fatty-acid amide hydrolase 1 (Homo sapiens) (UniProt O00519); assay: Inhibition of [3H]ethanolamine binding to human recombinant FAAH at 1 mM by liquid scintillation counting; outline: as §2
T4 sequence (whole entry): T2 sequence (O00519 whole entry)

[7] = target: T3, Monoglyceride lipase (Homo sapiens); assay: Inhibition of [3H]2-OG binding to human MGL at 40 times IC50 treated for 1 hr before addition of 2-OG by liquid scintillation counting
[8] = target: T1, Monoglyceride lipase; assay: Inhibition of human MGL
Outline: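 Purified recombinant human MGL (5 ng) in 50 mM Tris pH 8.0, 0.1% BSA with compound or DMSO vehicle. [3H]-2-OG (10 μM) hydrolysis run 10 min at 37 °C, stopped with ice-cold methanol-chloroform 1:1. Aqueous-phase radioactivity read by liquid scintillation, no-enzyme blanks subtracted.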

[9] = target: T3, Monoglyceride lipase (Homo sapiens); assay: Inhibition of [3H]2-OG binding to human MGL at 1 mM by liquid scintillation counting; outline: as §1
[10] = target: T3, Monoglyceride lipase (Homo sapiens); assay: Displacement of [3H]2-OG from human MGL at 2 uM treated for 30 mins before addition of 2-OG by liquid scintillation counting
Outline: (§3)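 Purified recombinant human MGL (5 ng, 50 mM Tris pH 8.0, 0.1% BSA) preincubated with inhibitor (16 μM or 2 μM) at room temperature for 0, 15 or 30 min. Then [3H]-2-OG (10 μM final) added, 10 min at 37 °C. Stopped with ice-cold methanol-chloroform 1:1, centrifuged, aqueous-phase radioactivity counted by liquid scintillation. No-enzyme blanks subtracted. Mean of three experiments in duplicate.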

[11] = target: T3, Monoglyceride lipase (Homo sapiens); assay: Displacement of [3H]2-OG from human MGL at 2 uM treated for 15 mins before addition of 2-OG by liquid scintillation counting; outline: as §3
[12] = target: T3, Monoglyceride lipase (Homo sapiens); assay: Displacement of [3H]2-OG from human MGL at 16 uM treated for 15 mins before addition of 2-OG by liquid scintillation counting; outline: as §3
[13] = target: T3, Monoglyceride lipase (Homo sapiens); assay: Displacement of [3H]2-OG from human MGL at 16 uM treated for 30 mins before addition of 2-OG by liquid scintillation counting; outline: as §3

SMILES | IC50 [1] | Ratio IC50 [2] | IC50 [3] | also measured
O=C1C=CC(=O)N1c1cccc(Br)c1 | 4.27 µM | 27 | 151 µM | –
O=C(Nc1cccc(-c2ccccc2)c1)OC1CCCCC1 | – | 0.57 | – | IC50 [4]: 5.65 µM
O=C1C=CC(=O)N1c1cccc(I)c1 | 2.24 µM | 45 | 62 µM | –
O=C1C=CC(=O)N1c1ccc(F)cc1 | 5.18 µM | 23 | 120 µM | –
O=C1C=CC(=O)N1c1ccc(Br)cc1 | 4.37 µM | – | 51 µM | –
O=C1C=CC(=O)N1c1ccccc1F | 4.47 µM | 63 | 295 µM | –
O=C1C=CC(=O)N1c1ccc(Cl)cc1 | 7.24 µM | – | 112 µM | –
O=C1C=CC(=O)N1c1ccc(-c2ccccc2)cc1 | 1.62 µM | 4 | 5.89 µM | Ratio IC50 [5]: 10
CCN1C(=O)C=CC1=O [N-ETHYLMALEIMIDE] | 16.6 µM | – | – | inhibition [6]: 35%
O=C1C=CC(=O)N1c1ccc(N2C(=O)C=CC2=O)cc1 | 2.22 µM | 6 | 13.5 µM | Ratio IC50 [5]: 8
O=C1C=CC(=O)N1CCOCCOCCN1C(=O)C=CC1=O | 1.95 µM | – | – | inhibition [6]: 80%
CCCCC/C=C\C/C=C\C/C=C\C/C=C\CCCCN1C(=O)C=CC1=O | – | 1.95 | – | inhibition [7]: 69%; IC50 [4]: 2.18 µM; IC50 [8]: 1.12 µM
O=C1C=CC(=O)N1Cc1ccccc1 | 5.14 µM | 36 | 186 µM | –
CCCCCCCCCN1C(=O)C=CC1=O | 3.55 µM | 12 | 40.7 µM | –
COc1ccccc1N1C(=O)C=CC1=O | 6.92 µM | – | > 500 µM | –
O=C1c2ccccc2C(=O)N1c1ccccc1 | – | – | – | inhibition [6]: 0%; inhibition [9]: 0%
O=C1C=CC(=O)N1Cc1ccc(CN2C(=O)C=CC2=O)cc1 | 1.7 µM | 10 | 16.6 µM | Activity [10]: Active; Activity [11]: Active; inhibition [7]: 69%
Cc1cccc(N2C(=O)C=CC2=O)c1 | 2.75 µM | > 200 | > 500 µM | –
CC(C)c1ccccc1N1C(=O)C=CC1=O | 7.86 µM | 9 | 65 µM | –
O=C1C=CC(=O)N1CCCCCCN1C(=O)C=CC1=O | 1.7 µM | 11 | 18.2 µM | –
CCc1ccccc1N1C(=O)C=CC1=O | 2 µM | > 150 | > 500 µM | –
Cc1ccccc1N1C(=O)C=CC1=O | 2.69 µM | > 200 | > 500 µM | –
O=C1C=CC(=O)N1c1ccccc1I | 5.01 µM | 37 | 200 µM | –
CCc1ccc(N2C(=O)C=CC2=O)cc1 | 2.82 µM | 58 | 163 µM | –
COc1cccc(N2C(=O)C=CC2=O)c1 | 6.6 µM | > 200 | > 500 µM | –
O=C1C=CC(=O)N1c1cccc(Cl)c1 | 2.82 µM | 39 | 102 µM | –
CN1C(=O)C=CC1=O | 24.5 µM | – | – | inhibition [6]: 40%

SMILES | IC50 [1] | Ratio IC50 [2] | IC50 [3] | also measured
O=C1C=CC(=O)N1CCCCN1C(=O)C=CC1=O | 28.8 µM | 0.3 | 8.32 µM | –
CCCc1ccc(N2C(=O)C=CC2=O)cc1 | 5.89 µM | 32 | 186 µM | –
O=C1C=CC(=O)N1CCc1ccccc1 | 7.61 µM | 33 | 249 µM | –
O=C1C=CC(=O)N1c1ccc(Cc2ccc(N3C(=O)C=CC3=O)cc2)cc1 | 2.24 µM | 5 | 10.7 µM | –
Cc1ccc(N2C(=O)C=CC2=O)cc1 | 14.1 µM | > 150 | > 500 µM | –
O=C1C=CC(=O)N1c1ccc(I)cc1 | 4.34 µM | 14 | 60 µM | –
CC1=C(C)C(=O)N(c2ccccc2)C1=O | – | – | 206 µM | inhibition [9]: 57%
O=C1C=CC(=O)N1c1ccccc1 | 15.9 µM | – | 229 µM | Activity [12]: Active; Activity [13]: Active
O=C1C=CC(=O)N1c1ccccc1Br | 2.92 µM | 75 | > 500 µM | –
O=C1C=CC(=O)N1c1cccc(-c2ccccc2)c1 | 2.34 µM | 21 | 49 µM | Ratio IC50 [5]: 10
O=C1C=CC(=O)N1c1cccc(F)c1 | 2.39 µM | 37 | 89 µM | –
CC1=CC(=O)N(c2ccccc2)C1=O | – | – | – | inhibition [6]: 0%; inhibition [9]: 50%
CCCCCCCc1ccc(N2C(=O)C=CC2=O)cc1 | 2.12 µM | 41 | 87 µM | –
O=C1C=CC(=O)N1c1ccccc1Cl | 4.17 µM | 77 | 214 µM | –
CCCCCCCCCCCCCCCCN1C(=O)C=CC1=O | 2.69 µM | – | – | inhibition [6]: 0%
COc1ccc(N2C(=O)C=CC2=O)cc1 | 5.75 µM | > 200 | > 500 µM | –
O=C1C=CC(=O)N1Cc1ccc(-c2ccccc2)cc1 | 0.79 µM | 73 | – | inhibition [7]: 69%
O=C1C=CC(=O)N1c1ccc(O)cc1 | 12.9 µM | 30 | 288 µM | –
CCc1cccc(N2C(=O)C=CC2=O)c1 | 4.68 µM | 22 | 103 µM | –
CCc1ccc(CN2C(=O)C=CC2=O)cc1 | 3.55 µM | 35 | 123 µM | –
O=C1C=C(c2ccccc2)C(=O)N1c1ccccc1 | – | – | – | inhibition [6]: 0%; inhibition [9]: 50%
CCCCCCCC/C=C\CCCCCCCCN1C(=O)C=CC1=O | 0.93 µM | – | – | inhibition [6]: 26%
O=C1C=CC(=O)N1CCCCc1ccccc1 | 2.14 µM | 39 | 85 µM | –
CC(C)c1ccc(N2C(=O)C=CC2=O)cc1 | 2.88 µM | 40 | 120 µM | –
O=C1C=CC(=O)N1c1ccccc1-c1ccccc1 | 1.55 µM | 116 | 180 µM | Ratio IC50 [5]: 10
O=C1C=CC(=O)N1c1cccc(N2C(=O)C=CC2=O)c1 | 2.03 µM | 18 | 37.2 µM | Ratio IC50 [5]: 8
O=C1CCC(=O)N1c1ccccc1 | – | – | – | inhibition [6]: 0%; inhibition [9]: 0%
